In ChEMBL document CHEMBL1933044:
Active and inactive are the calls of the source. The calls are words filed in the database; no cut-off is given here.

Columns and labels:
[1] = system: Matrix protein 2 (Influenza A virus), P06821 [withheld]; test: Inhibition of Influenza A virus (A/Puerto Rico/8/1934(H1N1)) M2 channel S31N mutant expressed in Xenopus oocytes at 100 uM by two-electrode voltage clamp assay; format: cell-based; conditions: Oocyte
Summary of the method: (§1)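 Influenza A/Udorn/72 M2 cDNA, wild type or S31N or V27A mutant made by site-directed mutagenesis, expressed from mRNA microinjected into Xenopus oocytes. Two-electrode voltage clamp recording was done 48–72 h after injection. Compound was applied at pH 5.5 for 2 min once inward current peaked. Residual current was compared with current before application.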

[2] = system: Matrix protein 2 (Influenza A virus), P06821 [V27A]; test: Inhibition of Influenza A virus (A/Puerto Rico/8/1934(H1N1)) M2 channel V27A mutant expressed in Xenopus oocytes at 100 uM by two-electrode voltage clamp assay; format: cell-based; conditions: Oocyte; summary of the method: as §1

Compound	inhibition [1]	inhibition [2]
CC12CC3CC(N)(CC(C1)c1ccccc13)C2	inactive	inactive
CC12CC3CC(NCc4ccccc4)(CC(C1)c1ccccc13)C2	inactive	inactive
CN(C)C12CC3CC(C)(CC(C1)c1ccccc13)C2	inactive	inactive
